Assays:
[1] = tested on: Radical scavenging activity; experiment: Antioxidant activity assessed as DPPH radical scavenging activity at 50 uM after 60 mins; type: functional
Glycine max = experiment: Inhibition of soybean 5-lipoxygenase at 100 uM by UV-absorbance based enzyme assay
Outline: (§1)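 Soybean lipoxygenase (enzyme solution 1/9 × 10^-4 w/v in saline) incubated at room temperature with sodium linoleate and compound in DMSO, in Tris buffer pH 9. Conversion to 13-hydroperoxylinoleic acid recorded at 234 nm and compared with a standard inhibitor.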

[2] = tested on: Radical scavenging activity; experiment: Antioxidant activity assessed as DPPH radical scavenging activity at 50 uM after 20 mins; type: functional
[3] = tested on: Radical scavenging activity; experiment: Antioxidant activity assessed as DPPH radical scavenging activity at 100 uM after 20 mins; type: functional
Outline: (§2)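 DPPH (0.05 mM) in absolute ethanol; compounds in DMSO added to final 0.1 mM. Mixture shaken vigorously and left 20 min or 60 min. Absorbance read at 517 nm and percent activity calculated. Three replicates, averaged.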

[4] = tested on: Radical scavenging activity; experiment: Antioxidant activity assessed as DPPH radical scavenging activity at 100 uM after 60 mins; type: functional; outline: as §2
[5] = Antioxidant activity assessed as superoxide anion radical scavenging activity at 10 uM; type: functional
Outline: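 Non-enzymatic superoxide generation from PMS/NADH/air-oxygen, measured by NBT reduction. Compounds preincubated 2 min before NADH was added. Mixture of 3 µM PMS, 78 µM NADH and 25 µM NBT in phosphate buffer pH 7.4, incubated 2 min at room temperature. Absorbance read at 560 nm against a PMS-containing blank. Caffeic acid was the standard.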

[6] = Antioxidant activity assessed as hydroxyl radical scavenging activity at 100 uM; type: functional
Outline: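 Fe3+/ascorbic acid-generated hydroxyl radicals detected by the Nash method as formaldehyde formed from DMSO oxidation. The mixture held EDTA 0.1 mM, Fe3+ 167 µM, DMSO 33 mM, test compound 0.1 mM and ascorbic acid 10 mM in 50 mM phosphate buffer pH 7.4. Incubated 30 min at 37 °C, then stopped with CCl3COOH (17% w/v). Trolox was the standard.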

[7] = Antioxidant activity assessed as inhibition of AAPH-induced lipid peroxidation at 10 uM by uV spectrophotometry; type: functional
Outline: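 Aqueous linoleic acid dispersion (16 mM, 10 µL) in 0.05 M phosphate buffer pH 7.4, prethermostated at 37 °C. Oxidation started under air with AAPH (40 mM solution, 50 µL) and run with 10 µL compound aliquots. The control contained the same DMSO level. The rate of conjugated diene hydroperoxide formation was followed by the rise in absorbance at 234 nm at 37 °C.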

[8] = Inhibition of soybean 5-lipoxygenase by UV-absorbance based enzyme assay; parameters: species or system Glycine max; outline: as §1
[9] = Antioxidant activity assessed as hydrogen peroxide scavenging activity by peroxyoxalate chemiluminescent method; type: functional

SMILES	Activity [1]	inhibition (Glycine max)	Activity [2]	Activity [3]	Activity [4]	Activity [5]	Activity [6]	inhibition [7]	IC50 [8]	IC50 [9]
COc1cc(OC)c2c(c1)O/C(=C\c1ccc(C)cc1)C2=O	0%	0%	0%	8.5%	29.2%	97.4%	100%	72%		
COc1ccc(/C=C/C(=O)c2ccccc2O)cc1OC	0%		0%	6.3%	28.5%	100%	84.1%	64.6%	67.5 µM	228 µM
O=C(O)/C=C/c1ccc(O)c(O)c1 [CAFFEIC ACID]						5.5%			600 µM	
COc1ccc(/C=C2\Oc3cc(OC)cc(OC)c3C2=O)cc1 [4,4',6-TRIMETHOXY-AURONE]	0%		2.8%	0%	11.5%	63.2%	100%	42.6%	50 µM	1090 µM
Cc1ccc(/C=C2\Oc3ccccc3C2=O)cc1	29.4%	32.4%	5.6%	23.9%	49.2%	68.4%	84.5%	43.1%		2010 µM
COc1cccc(/C=C/C(=O)c2ccccc2O)c1	0%	36.4%	0%	0%	34.6%	97.4%	57%	75.8%		940 µM
O=C(/C=C/c1ccc(Cl)cc1)c1ccccc1O	0%		0%	0%	40.8%	84.2%	100%	74.4%	56 µM	713 µM
COc1ccc(/C=C2\Oc3ccccc3C2=O)cc1 [4'-METHOXY-AURONE]	0%		13.9%	5.1%	23.8%	81.6%	76.4%	64.6%	70 µM	291 µM
CC(Cc1ccc(O)c(O)c1)C(C)Cc1ccc(O)c(O)c1 (stereo unspecified) [NORDIHYDROGUAIARETIC ACID]	83%		84%	81%	83%				40 µM	
COc1ccccc1/C=C/C(=O)c1ccccc1O	0%		0%	11.8%	57.7%	92.1%	100%	43.1%	100 µM	599 µM
CC1=C(/C=C/C(C)=C/C=C/C(C)=C/C=C/C=C(C)/C=C/C=C(C)/C=C/C2=C(C)CCCC2(C)C)C(C)(C)CCC1 [BETA CAROTENE]										16.9 µM
O=C1/C(=C/c2ccc(Cl)cc2)Oc2ccccc21	10.3%	26.4%	11.1%	49.3%	76.2%	89.5%	0%	46.4%		4140 µM
COc1ccccc1/C=C1\Oc2ccccc2C1=O [(Z)-2'-METHOXYAURONE]	0%	39.9%	4.2%	25%	43.1%	73.7%	100%	71.1%		466 µM
O=c1c(O)c(-c2ccc(O)c(O)c2)oc2cc(O)cc(O)c12 [QUERCETIN]										162 µM
COc1cc(O)c(C(=O)/C=C/c2ccc(Cl)cc2)c(OC)c1	0%		0%	15.1%	46.9%	100%	100%	42.7%	82 µM	657 µM
COc1ccc(/C=C/C(=O)c2ccccc2O)cc1	0%	5%	0%	0%	40.8%	73.7%	100%	61.6%		500 µM
COc1ccc(/C=C2\Oc3ccccc3C2=O)cc1OC [3',4'-DIMETHOXY-AURONE]						97.4%	76.7%	53.3%		44 µM
COc1cc(O)c(C(=O)/C=C/c2ccccc2OC)c(OC)c1	5.9%	20%	9.7%	15.1%	47.7%	89.5%	0%	68.4%		503 µM
COc1cc(OC)c2c(c1)O/C(=C\c1ccc(Cl)cc1)C2=O	0%	7.8%	0%	6.3%	20.8%	84.2%	91.5%	82.9%		
O=C(/C=C/c1ccc(O)c(O)c1)c1c(O)cc(O)cc1O [3,4,2',4',6'-PENTAHYDROXYCHALCONE]		0%		100%	94.9%			0%		76 µM
O=C1/C(=C/c2ccc(O)c(O)c2)Oc2cc(O)cc(O)c21		0%		84.9%	97.7%			77.8%		
COCOc1cc(OCOC)c2c(c1)O/C(=C\c1ccc(OCOC)c(OCOC)c1)C2=O		0%								
COc1cc(O)c(C(=O)/C=C/c2ccc(OC)c(OC)c2)c(OC)c1	0%	1.6%	0%	12.9%	20.8%	86.8%	42.2%	73.6%		88 µM
COc1ccc(/C=C/C(=O)c2c(O)cc(OC)cc2OC)cc1 [FLAVOKAWAIN A]	0%	2.3%	0%	6.3%	40.8%	50%	78.7%	80.9%		456 µM
COc1cc(O)c(C(=O)/C=C/c2ccc(C)cc2)c(OC)c1	0%		0%	9.6%	24.6%	100%	100%	100%	53 µM	665 µM
Cc1ccc(/C=C/C(=O)c2ccccc2O)cc1	1.5%		0%	0%	43.8%	84.2%	100%	49.6%	52.5 µM	1040 µM
COCOc1cc(O)c(C(=O)/C=C/c2ccc(OCOC)c(OCOC)c2)c(OCOC)c1	0%	14.1%	5.6%	42.6%	65.4%	50%	100%	77.1%		
COc1cccc(/C=C2\Oc3ccccc3C2=O)c1 [3'-METHOXY-AURONE]	0%	34.9%	11.1%	87.9%	83.8%	50%	57.8%	62.3%		1990 µM
COc1cc(OC)c2c(c1)O/C(=C\c1ccccc1OC)C2=O	0%		4.2%	1.8%	30.8%	55.3%	77.9%	87.1%	100 µM	2400 µM
Cc1c(C)c2c(c(C)c1O)CCC(C)(C(=O)O)O2 (stereo unspecified)							73.4%	63%		
